Laboratory results: ChEMBL document CHEMBL4196073, “The aminopyridine-3,5-dicarbonitrile core for the design of new non-nucleoside-like agonists of the human adenosine A2B receptor” (Eur J Med Chem, 2018)
The source made the active and inactive calls. No cut-off for these calls is given here.

Experiments:
[1] = target: T1, Adenosine receptor A1 (Homo sapiens) (UniProt P30542); assay: Displacement of [3H]DPCPX from human adenosine A1 receptor expressed in CHO cell membranes at 1 uM after 90 mins by scintillation counting analysis
T1 sequence (whole entry): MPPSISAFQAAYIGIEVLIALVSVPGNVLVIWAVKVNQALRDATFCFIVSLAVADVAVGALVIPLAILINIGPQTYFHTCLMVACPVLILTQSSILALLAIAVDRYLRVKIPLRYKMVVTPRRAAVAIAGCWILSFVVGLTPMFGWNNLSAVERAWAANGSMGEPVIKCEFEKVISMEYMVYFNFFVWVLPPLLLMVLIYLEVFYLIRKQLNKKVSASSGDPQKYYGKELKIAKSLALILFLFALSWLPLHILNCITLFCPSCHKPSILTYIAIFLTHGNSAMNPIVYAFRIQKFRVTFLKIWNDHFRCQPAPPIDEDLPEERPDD
Procedure, shortened: (§1)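 Hypotonic-lysed (5 mM Tris HCl, 1 mM EDTA, pH 7.4), 40000 g pelleted hA1-CHO membranes, 50 µg protein/100 µl, with 1 nM [3H]DPCPX, 90 min, 25°C, 50 mM Tris HCl pH 7.4; nonspecific with 1 µM DPCPX; GF/B filtration, scintillation. Ki via Cheng–Prusoff, four assays in triplicate; I% at 1 μM.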

[2] = target: T2, Adenosine receptor A2a (Homo sapiens, UniProt P29274); assay: Displacement of [3H]-ZM241385 from human adenosine A2A receptor expressed in CHO cell membranes at 1 uM after 60 mins by scintillation counting analysis
[3] = target: T3, Adenosine receptor A3 (Homo sapiens) (UniProt P0DMS8); assay: Displacement of [125I]-ABMECA from human adenosine A3 receptor expressed in CHO cell membranes at 1 uM after 120 mins by scintillation counting analysis
T3 sequence (whole entry): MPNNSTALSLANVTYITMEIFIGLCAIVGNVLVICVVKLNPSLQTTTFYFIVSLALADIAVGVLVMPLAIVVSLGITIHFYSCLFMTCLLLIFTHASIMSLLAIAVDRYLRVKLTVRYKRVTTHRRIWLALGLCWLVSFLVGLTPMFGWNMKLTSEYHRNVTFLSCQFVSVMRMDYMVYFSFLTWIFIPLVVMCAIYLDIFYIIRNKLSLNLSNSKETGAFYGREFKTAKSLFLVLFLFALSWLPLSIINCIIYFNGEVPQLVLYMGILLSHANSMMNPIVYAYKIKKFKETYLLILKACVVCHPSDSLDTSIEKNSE
Procedure, shortened: (§2)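 Membranes of hA3-CHO cells, 50 µg protein/100 µl, incubated 120 min at 4°C with 0.5 nM [125I]AB-MECA in 50 mM Tris HCl pH 7.4, 10 mM MgCl2, 1 mM EDTA; 1 µM AB-MECA for nonspecific; filter separation, counted. Ki by Cheng–Prusoff, four assays in triplicate; I% at 1 μM.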

[4] = target: T4, Adenosine receptor A2b (Homo sapiens, UniProt P29275); assay: Agonist activity at human adenosine A2B receptor expressed in CHO cell membranes assessed as induction of cAMP accumulation by AlphaScreen assay; format: functional, cell-based
T4 sequence (P29275 whole entry): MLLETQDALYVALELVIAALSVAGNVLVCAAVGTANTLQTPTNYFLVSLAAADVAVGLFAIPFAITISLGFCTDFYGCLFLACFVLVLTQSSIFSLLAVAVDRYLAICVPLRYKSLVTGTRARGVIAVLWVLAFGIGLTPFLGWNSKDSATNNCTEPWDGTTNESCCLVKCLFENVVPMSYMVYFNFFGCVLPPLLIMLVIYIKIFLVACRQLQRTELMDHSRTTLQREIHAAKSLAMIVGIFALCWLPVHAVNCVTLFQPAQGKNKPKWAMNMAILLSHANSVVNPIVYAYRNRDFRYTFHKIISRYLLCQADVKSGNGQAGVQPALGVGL
Procedure, shortened: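 Intact hA2B-transfected CHO cells, trypsin-detached, stimulated in HBSS/5 mM HEPES/0.5 mM Ro 20-1724/0.1% BSA with compound alone at 1 nM–1 μM; cAMP read by AlphaScreen kit; EC50 from four separate assays each in triplicate, mean ± SEM.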

[5] = target: T5, Adenosine receptor A2b (Homo sapiens) (UniProt P29275); assay: Agonist activity at human adenosine A2B receptor expressed in CHO cell membranes assessed as induction of cAMP accumulation at 1 uM by AlphaScreen assay relative to NECA; format: functional, cell-based
T5 sequence (whole entry): T4 sequence (P29275 whole entry)
Procedure, shortened: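 Whole adherent hA2B-transfected CHO cells (DMEM/F12, 10% FCS, G418), trypsin-detached, in HBSS with 5 mM HEPES, 0.5 mM Ro 20-1724, 0.1% BSA; test compound at 1 μM alone; cAMP by AlphaScreen; efficacy expressed relative to NECA 1 μM taken as 100%.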

[6] = target: T6, Adenosine receptor A1 (Homo sapiens, UniProt P30542); assay: Displacement of [3H]DPCPX from human adenosine A1 receptor expressed in CHO cell membranes after 90 mins by scintillation counting analysis; procedure, shortened: as §1
T6 sequence (P30542 whole entry): T1 sequence (whole entry)

[7] = target: T2, Adenosine receptor A2a; assay: Displacement of [3H]-ZM241385 from human adenosine A2A receptor expressed in CHO cell membranes after 60 mins by scintillation counting analysis
[8] = target: T5, Adenosine receptor A2b (Homo sapiens); assay: Antagonist activity at human adenosine A2B receptor expressed in CHO cell membranes assessed as inhibition of NECA-stimulated cAMP accumulation at 1 uM by AlphaScreen assay; format: functional, cell-based
Procedure, shortened: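 hA2B-transfected CHO cells in HBSS, 5 mM HEPES, 0.5 mM Ro 20-1724, 0.1% BSA; compound at 1 μM given with NECA 100 nM; cAMP production measured by AlphaScreen.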

[9] = target: T7, Adenosine receptor A3 (Homo sapiens, UniProt P0DMS8); assay: Displacement of [125I]-ABMECA from human adenosine A3 receptor expressed in CHO cell membranes after 120 mins by scintillation counting analysis; procedure, shortened: as §2
T7 sequence (P0DMS8 whole entry): T3 sequence (whole entry)

T2 sequence (P29274 whole entry): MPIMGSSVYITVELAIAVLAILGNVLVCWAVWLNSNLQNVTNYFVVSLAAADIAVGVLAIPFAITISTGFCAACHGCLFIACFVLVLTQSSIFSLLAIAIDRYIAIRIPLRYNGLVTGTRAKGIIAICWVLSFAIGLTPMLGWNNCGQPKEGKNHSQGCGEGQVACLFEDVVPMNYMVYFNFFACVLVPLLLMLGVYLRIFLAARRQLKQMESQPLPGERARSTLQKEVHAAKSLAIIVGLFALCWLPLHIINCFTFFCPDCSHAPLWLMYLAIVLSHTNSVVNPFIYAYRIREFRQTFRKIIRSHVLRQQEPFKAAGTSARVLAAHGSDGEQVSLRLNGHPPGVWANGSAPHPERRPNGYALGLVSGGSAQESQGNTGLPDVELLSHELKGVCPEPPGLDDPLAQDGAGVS

| SMILES | inhibition [1] | inhibition [2] | inhibition [3] | EC50 [4] | Efficacy [5] | Ki [6] | Ki [7] | inhibition [8] | Ki [9] |
| --- | --- | --- | --- | --- | --- | --- | --- | --- | --- |
| N#Cc1c(N)nc(SCc2cnc[nH]2)c(C#N)c1-c1ccc(OCC2CC2)cc1 | 1% | 7% | 1% | 139 nM | 50% |  |  |  |  |
| N#Cc1c(N)nc(SCC(N)=O)c(C#N)c1-c1ccc(OCC2CC2)cc1 | 31% | 2% | 8% | 31 nM | 100% |  |  |  |  |
| N#Cc1c(N)nc(SCc2ccn[nH]2)c(C#N)c1-c1ccc(OCC2CC2)cc1 |  | 2% | 6% | 84 nM | 48% | 552 nM |  |  |  |
| N#Cc1c(N)nc(SCc2ncn[nH]2)c(C#N)c1-c1ccc(OCC2CC2)cc1 |  | 1% | 1% | 51 nM | 50% | 338 nM |  |  |  |
| CNC(=O)CSc1nc(N)c(C#N)c(-c2ccc(OCC3CC3)cc2)c1C#N | 14% | 1% | 3% | 94 nM | 63% |  |  |  |  |
| N#Cc1c(N)nc(SCc2cccnc2)c(C#N)c1-c1ccc(OCC2CC2)cc1 |  |  | 19% |  | 1% | 67 nM | 424 nM |  |  |
| N#Cc1c(N)nc(SCc2nnn[nH]2)c(C#N)c1-c1ccc(OCC2CC2)cc1 | 3% | 1% | 1% |  | 25% |  |  | inactive |  |
| N#Cc1c(N)nc(SCC2=NCCN2)c(C#N)c1-c1ccc(OCC2CC2)cc1 |  | 14% | 6% |  | 7% | 483 nM |  | inactive |  |
| N#Cc1c(N)nc(SCC(=O)NCO)c(C#N)c1-c1ccc(OCC2CC2)cc1 | 10% | 1% | 8% | 182 nM | 57% |  |  |  |  |
| CCOc1ccc(-c2c(C#N)c(N)nc(SCC(N)=O)c2C#N)cc1 |  | 1% | 20% | 38 nM | 66% | 345 nM |  |  |  |
| N#Cc1c(N)nc(SCc2csc(N)n2)c(C#N)c1-c1ccc(OCC2CC2)cc1 |  | 1% | 1% |  | 17% | 140 nM |  | inactive |  |
| N#Cc1c(N)nc(SCc2cccc(C(N)=O)c2)c(C#N)c1-c1ccc(OCC2CC2)cc1 |  | 25% | 1% | 12.7 nM | 69% | 83 nM |  |  |  |
| C=CCOc1ccc(-c2c(C#N)c(N)nc(SCc3ccn[nH]3)c2C#N)cc1 |  | 8% | 13% |  | 7% | 44 nM |  | inactive |  |
| C=C(C)COc1ccc(-c2c(C#N)c(N)nc(SCC(N)=O)c2C#N)cc1 |  | 31% | 4% |  | 2% | 872 nM |  |  |  |
| C=CCOc1ccc(-c2c(C#N)c(N)nc(SCC(N)=O)c2C#N)cc1 |  | 18% |  |  | 11% | 323 nM |  |  | 444 nM |
| COC(=O)CSc1nc(N)c(C#N)c(-c2ccc(OCC3CC3)cc2)c1C#N | 23% | 1% | 1% |  | 1% |  |  | inactive |  |
| N#Cc1c(N)nc(SCn2cncn2)c(C#N)c1-c1ccc(OCC2CC2)cc1 | 12% | 1% | 1% |  | 1% |  |  | inactive |  |
| N#Cc1c(N)nc(SCC(N)=O)c(C#N)c1-c1ccc(OCC2CCC2)cc1 | 1% | 5% | 1% |  | 5% |  |  | inactive |  |
| COC(=O)c1cccc(CSc2nc(N)c(C#N)c(-c3ccc(OCC4CC4)cc3)c2C#N)c1 |  | 1% | 4% | 347 nM | 27% | 66 nM |  |  |  |
| N#Cc1c(N)nc(SCc2nc3ccccc3[nH]2)c(C#N)c1-c1ccc(OCC2CC2)cc1 | 21% | 6% | 1% |  | 12% |  |  | inactive |  |
| CCOc1ccc(-c2c(C#N)c(N)nc(SCc3ccn[nH]3)c2C#N)cc1 |  | 4% | 18% | 332 nM | 34% | 21 nM |  |  |  |
| N#Cc1c(N)nc(SCC(=O)NO)c(C#N)c1-c1ccc(OCC2CC2)cc1 |  | 1% | 31% |  | 20% | 536 nM |  |  |  |
| N#Cc1c(N)nc2sc(C(N)=O)c(N)c2c1-c1ccc(OCC2CC2)cc1 | 19% | 3% | 13% |  | 1% |  |  |  |  |
| CC(C)COc1ccc(-c2c(C#N)c(N)nc(SCC(N)=O)c2C#N)cc1 |  |  | 9% |  | 1% | 603 nM | 307 nM |  |  |
